From ChEMBL document CHEMBL5724801, “EUbOPEN Chemogenomics Library - Multiplex” (2024)
Several values for one entry are separate records, joined by “and”; a condition that tells them apart may be missing. Equal values may be shown once.

System: HEK-293T
Experiment: Multiplex assay against HEK293T
Assay type: toxicity, cell-based
Conditions: human
Summary of the method: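 Live cells were stained at seeding with Hoechst33342, BioTracker Green Microtubule Cytoskeleton Dye, MitoTracker Red and Annexin V Alexa Fluor 680. Following compound addition, they were imaged on a CQ1 microscope at 37°C and 5% CO2 and gated by CellPathfinder machine learning into Hoechst high-intensity objects or normal cells, with normal cells split into healthy, pyknosed or fragmented nuclei and pyknosed cells into mitotic or apoptotic. Tubulin, mitochondrial-mass and membrane-permeability phenotypes are per cents of healthy-nucleus cells.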

[1] = 12 h, 1 µM, compound concentration 1 uM
[2] = 12 h, 10 µM, compound concentration 10 uM
[3] = 24 h, 1 µM, compound concentration 1 uM
[4] = 24 h, 10 µM, compound concentration 10 uM
[5] = 48 h, 1 µM, compound concentration 1 uM
[6] = 48 h, 10 µM, compound concentration 10 uM

## N[C@@]1(C(=O)O)CO[C@H]2[C@H](C(=O)O)[C@H]21 [LY-379268]
[1]
  Population Apoptotic (%): 40% and 42%
  Population Fragmented Nuclei (%): 6%
  Population Healthy Nuclei (%): 81% and 80%
  Population Hoechst High Intensity Objects (%): 5% and 10%
  Population Membrane Permeable-Phenotype (%): 0% and 1%
  Population Mitochondria Different-Phenotype (%): 38% and 57%
  Population Mitotic Cells (%): 60% and 57%
  Population Normal (%): 94% and 89%
  Population Pyknosed Nuclei (%): 12%
  Population Tubulin-Different-Phenotype (%): 26% and 18%
  Total Cell Count: 396 and 411
[2]
  Population Apoptotic (%): 27% and 52%
  Population Fragmented Nuclei (%): 10% and 8%
  Population Healthy Nuclei (%): 78% and 79%
  Population Hoechst High Intensity Objects (%): 8% and 7%
  Population Membrane Permeable-Phenotype (%): 0%
  Population Mitochondria Different-Phenotype (%): 33% and 51%
  Population Mitotic Cells (%): 72% and 47%
  Population Normal (%): 91% and 92%
  Population Pyknosed Nuclei (%): 10% and 12%
  Population Tubulin-Different-Phenotype (%): 31% and 18%
  Total Cell Count: 437 and 380
[3]
  Population Apoptotic (%): 30% and 29%
  Population Fragmented Nuclei (%): 8% and 7%
  Population Healthy Nuclei (%): 79% and 83%
  Population Hoechst High Intensity Objects (%): 2% and 7%
  Population Membrane Permeable-Phenotype (%): 0%
  Population Mitochondria Different-Phenotype (%): 21% and 31%
  Population Mitotic Cells (%): 70%
  Population Normal (%): 97% and 92%
  Population Pyknosed Nuclei (%): 11% and 9%
  Population Tubulin-Different-Phenotype (%): 20% and 13%
  Total Cell Count: 517 and 481
[4]
  Population Apoptotic (%): 36% and 43%
  Population Fragmented Nuclei (%): 10% and 8%
  Population Healthy Nuclei (%): 79% and 82%
  Population Hoechst High Intensity Objects (%): 6% and 8%
  Population Membrane Permeable-Phenotype (%): 0%
  Population Mitochondria Different-Phenotype (%): 24% and 39%
  Population Mitotic Cells (%): 63% and 56%
  Population Normal (%): 93% and 91%
  Population Pyknosed Nuclei (%): 9%
  Population Tubulin-Different-Phenotype (%): 15%
  Total Cell Count: 551 and 470
[5]
  Population Apoptotic (%): 26% and 33%
  Population Fragmented Nuclei (%): 13% and 10%
  Population Healthy Nuclei (%): 79% and 81%
  Population Hoechst High Intensity Objects (%): 3% and 7%
  Population Membrane Permeable-Phenotype (%): 1% and 0%
  Population Mitochondria Different-Phenotype (%): 15% and 22%
  Population Mitotic Cells (%): 73% and 66%
  Population Normal (%): 97% and 92%
  Population Pyknosed Nuclei (%): 6% and 7%
  Population Tubulin-Different-Phenotype (%): 9% and 14%
  Total Cell Count: 866 and 611
[6]
  Population Apoptotic (%): 24% and 25%
  Population Fragmented Nuclei (%): 16% and 11%
  Population Healthy Nuclei (%): 75% and 80%
  Population Hoechst High Intensity Objects (%): 4%
  Population Membrane Permeable-Phenotype (%): 1% and 0%
  Population Mitochondria Different-Phenotype (%): 18% and 19%
  Population Mitotic Cells (%): 75%
  Population Normal (%): 95%
  Population Pyknosed Nuclei (%): 7%
  Population Tubulin-Different-Phenotype (%): 10% and 9%
  Total Cell Count: 781 and 689

## COc1ccc(Cl)cc1[C@]1(F)C(=O)Nc2cc(C(F)(F)F)ccc21 [FLINDOKALNER]
[1]
  Population Apoptotic (%): 8.33% and 8.73%
  Population Fragmented Nuclei (%): 2.3% and 5.16%
  Population Hoechst High Intensity Objects (%): 0%
  Population Membrane Permeable-Phenotype (%): 0.56% and 0%
  Population Mitochondria Different-Phenotype (%): 45.76% and 33.33%
  Population Mitotic Cells (%): 91.67% and 91.27%
  Population Normal (%): 100%
  Population Pyknosed Nuclei (%): 39.47% and 81.29%
  Total Cell Count: 304 and 155
[2]
  Population Apoptotic (%): 11.41% and 18.18%
  Population Fragmented Nuclei (%): 2.47% and 3.73%
  Population Hoechst High Intensity Objects (%): 0.54% and 0%
  Population Membrane Permeable-Phenotype (%): 0.48% and 0%
  Population Mitochondria Different-Phenotype (%): 38.16% and 26.32%
  Population Mitotic Cells (%): 88.59% and 81.82%
  Population Normal (%): 99.46% and 100%
  Population Pyknosed Nuclei (%): 40.82% and 82.09%
  Total Cell Count: 367 and 134
[3]
  Population Apoptotic (%): 16.18% and 15.32%
  Population Fragmented Nuclei (%): 1.01% and 6.17%
  Population Hoechst High Intensity Objects (%): 0%
  Population Membrane Permeable-Phenotype (%): 3.37% and 0%
  Population Mitochondria Different-Phenotype (%): 17.98% and 10.71%
  Population Mitotic Cells (%): 83.82% and 84.68%
  Population Normal (%): 100%
  Population Pyknosed Nuclei (%): 27.36% and 76.54%
  Population Tubulin-Different-Phenotype (%): 11.8% and 10.71%
[4]
  Population Apoptotic (%): 13.79% and 23.64%
  Population Fragmented Nuclei (%): 2.57% and 5.62%
  Population Healthy Nuclei (%): 68.77% and 25.62%
  Population Hoechst High Intensity Objects (%): 0.2% and 0%
  Population Membrane Permeable-Phenotype (%): 0.86% and 0%
  Population Mitochondria Different-Phenotype (%): 23.28% and 12.2%
  Population Mitotic Cells (%): 86.21% and 76.36%
  Population Normal (%): 99.8% and 100%
  Population Pyknosed Nuclei (%): 28.66% and 68.75%
[5]
  Population Fragmented Nuclei (%): 2.21% and 2.93%
  Population Healthy Nuclei (%): 85.07% and 54.63%
  Population Hoechst High Intensity Objects (%): 0%
  Population Membrane Permeable-Phenotype (%): 4.29% and 2.68%
  Population Mitochondria Different-Phenotype (%): 14.16% and 20.54%
  Population Mitotic Cells (%): 96% and 72.41%
  Population Normal (%): 100%
[6]
  Population Apoptotic (%): 9.02% and 19.67%
  Population Fragmented Nuclei (%): 2.19% and 4.66%
  Population Healthy Nuclei (%): 86.19% and 63.73%
  Population Hoechst High Intensity Objects (%): 0% and 0.52%
  Population Membrane Permeable-Phenotype (%): 7.07% and 1.63%
  Population Mitochondria Different-Phenotype (%): 21.1% and 21.95%
  Population Mitotic Cells (%): 90.98% and 80.33%
  Population Normal (%): 100% and 99.48%
  Population Pyknosed Nuclei (%): 11.62% and 31.61%
